First the molecules themselves.
B1: tRNA (parent)
chain: GUUCCGUUGGCGUAAUGGUAACGCGUCUCCCUCCUAAGGAGAAGACUGCGGGUUCGAGUCCCGUACGGAACG

This sample holds only a part of the variants without activity.

The variants in the data set derive from B1. The data set can be described thus: yeast fitness relative to wild type (ratio to wild type); higher = fitter; tRNA-Arg(CCU), competitive growth, 37 C, YPD. An outline of the steps: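 Genotype frequency changes were the basis for Darwinian fitness relative to wild type. The frequencies came from 100-nucleotide paired-end sequencing of gene amplicons from the start population and each end population of pooled yeast strains with tRNA-Arg(CCU) gene variants at the native locus. Competition ran in YPD at 37°C for 24 hours in six replicates, genotypes needed ≥ 100 starting reads, and estimates < 0.5 were set to 0.5.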
With U3C C22G, the yeast fitness was 0.859.

On to U3C C5A C34U U35A C49A U54A, for which the yeast fitness is at most 0.5. For U3C G6A G23C C49G U53G A57G, the yeast fitness was at most 0.5. Regarding U3A C31U A70U, the yeast fitness came to 0.688. Take U3C C31U G39A G44A C61U: the yeast fitness is at most 0.5. U3A C46A A69C: the yeast fitness was 0.997. For U3C C49G, the yeast fitness is 0.943. On to U3C C4U A15G U26A U32A, for which the yeast fitness turned out to be 0.571. For the variant U3C C31U U54A, the yeast fitness came out at 0.583.

U3C C30U A37G C61A: the yeast fitness was at most 0.5.

As for U3A G67C, the yeast fitness came to 0.827. As to U3C C31U C49G, the yeast fitness amounted to 0.755.

In the case of U3C A65G, the yeast fitness was 0.887.

Turning to U3C C31U G58C, the yeast fitness was 0.712. To U3C A21G C34G A69C belongs at most 0.5; to U3A G18A U19C C27G C61A U64G, at most 0.5; to U3A U26A C34U U47G U64A, at most 0.5.

Consider U3C C27U, for which the yeast fitness was found to be 0.941. On to U3C C4U C30U A57G, for which the yeast fitness is at most 0.5. Turning to U3A C33U, the yeast fitness was 0.791. With U3C C61U U64C, the yeast fitness was 0.72. Take U3A U13C C29A A43G G67C: the yeast fitness amounted to 0.595. The value for U3C A15G C29A A40U C55G C61G was at most 0.5; that for U3C C5G A21U A42C was at most 0.5; that for U3A G9C A20G A40G U64C was at most 0.5. Consider U3A U16C A20C, for which the yeast fitness is at most 0.5. Consider U3C C22G G67U, for which the yeast fitness worked out at 0.538. For the variant U3A G10A U19A A42G U64A, the yeast fitness was at most 0.5. The value for U3A U54A G56C was 0.767; that for U3C C4A A65C was 0.62; that for U3A C31G G67U was 0.542. Turning to U3A C34U, the yeast fitness was 0.735. Take U3A U16C C33G C66G: the yeast fitness was found to be 0.664. For U3C C31U G68C, the yeast fitness was 0.664. The value for U3C C55G U64A was 0.563; that for U3C A21G C29G was at most 0.5. Take U3A G56C G67C: the yeast fitness was determined as 0.573. On to U3C C55A, for which the yeast fitness is 0.687. Turning to U3C C55U, the yeast fitness came out at 0.687. The value for U3C C55U G58A was 0.508; that for U3A C55G A65C was at most 0.5; that for U3C A15C was 0.695. For the variant U3A C49A, the yeast fitness came out at 0.609.

For U3A C49G, the yeast fitness worked out at 0.792. Regarding U3A C49U, the yeast fitness was determined as 0.954. Turning to U3A G6C A37U G58A, the yeast fitness is 0.524. For U3A G9A U19A G44C G68C, the yeast fitness was at most 0.5. For U3A G9A A14C, the yeast fitness was 0.551. To U3C C11U U13C C24A A43C G50C C60G belongs at most 0.5; to U3A G12A C29G G39A C66G, at most 0.5; to U3A G9C C31G C61U, 0.581.

As to U3C C34U G41C C49U G58A U64A, the yeast fitness was at most 0.5. To U3A G63C belongs 0.743; to U3A G63A, 0.772. Consider U3A G6C G17A A37U G58A, for which the yeast fitness was at most 0.5. Turning to U3A G12C G58A C66U, the yeast fitness was at most 0.5. As to U3C A40U C49A A70U, the yeast fitness was at most 0.5. As to U3C C4G G12C, the yeast fitness was 0.687. With U3C C11U G56A, the yeast fitness came to 0.742. In the case of U3C C4U, the yeast fitness was determined as 1.01. U3A C46G C49U G56C: the yeast fitness is 0.734. Regarding U3A C31U A40C A70G, the yeast fitness is at most 0.5. To U3A U7C C11U U13C C31A belongs at most 0.5; to U3C C4G A15U C33A G52C, at most 0.5. As to U3C C11U A36C A65C C66U, the yeast fitness is at most 0.5. Take U3C C22G C27A C49U: the yeast fitness was at most 0.5. With U3C C22U G48A, the yeast fitness was determined as 0.955.

In the case of U3C C29G C30G C49A G56C C61U, the yeast fitness was determined as 0.789.

Consider U3A C49U A69U, for which the yeast fitness amounted to 0.759. U3C C29U G58C: the yeast fitness was 0.58. Consider U3C C24U G56A, for which the yeast fitness came out at 0.757. With U3A G51A, the yeast fitness came out at 0.765.

In the case of U3A G9A C62G C66G, the yeast fitness is at most 0.5.

As for U3C C31U C46A, the yeast fitness is 0.79. The value for U3A C34U G56C was at most 0.5; that for U3C A45U U64C was 0.709.

As for U3C C4U U35C A70U, the yeast fitness worked out at 0.544. For the variant U3C C5U U26A G63A, the yeast fitness was at most 0.5.

For U3A G12C G52A A65U, the yeast fitness is at most 0.5. U3C C24U A36C G63A: the yeast fitness was at most 0.5.

Take U3A U16C C46U: the yeast fitness came out at 0.631. With U3A G12A A15G C24U A45U, the yeast fitness is at most 0.5. To U3C A15C A20G belongs at most 0.5; to U3A U7G A14U G25A G41C C46U, at most 0.5; to U3A U16C U19C C46U, at most 0.5. The value for U3A C46U G48A C55U U59A was at most 0.5; that for U3C C55A C60A was at most 0.5.

For the variant U3C A20U G68U A69G, the yeast fitness worked out at 0.99. With U3A U28A, the yeast fitness is 0.865.

For the variant U3C C24A A43G G52A G58A, the yeast fitness was at most 0.5. To U3A U53C U54C belongs at most 0.5; to U3A U7G, 0.734. The value for U3A U7G C29G C49U was at most 0.5. Turning to U3C C34G C49A G50A, the yeast fitness is at most 0.5. For U3C A15U U16C C34U A43G, the yeast fitness was at most 0.5. For U3C C11A C24U A42G, the yeast fitness worked out at 0.638. As for U3C C31U A45U, the yeast fitness was 0.718.

As to U3C A36G, the yeast fitness is 0.91. As for U3C C11U, the yeast fitness is 1.06.

For the variant U3C C11U G17C C22A C24G U28C C33A, the yeast fitness is at most 0.5. Turning to U3C C4A G17A G41A C66U, the yeast fitness is at most 0.5. To U3C A14U A20C C24G C55U A69C belongs at most 0.5. To U3C A14U U16G U19A A42G C61G belongs at most 0.5. The value for U3A G25A G58C C66U was 0.596; that for U3A U19A C46A G56A was 0.564; that for U3A U32G G56A G68U A69U was at most 0.5. Consider U3C C30A U35C G39A A42C A43G C46U A65C, for which the yeast fitness was at most 0.5. As for U3C C5G C11G C66U, the yeast fitness was at most 0.5. As to U3C C5U G68A, the yeast fitness is at most 0.5.

As for U3C A20U A70C, the yeast fitness stood at 0.59.

For the variant U3A U8A A43U C55U, the yeast fitness is at most 0.5. Consider U3C A14C A21G C22U A37U C49A C60G, for which the yeast fitness was at most 0.5. For the variant U3C C4G A42G A45U C66U, the yeast fitness was 0.53.

For the variant U3A U26C U59C, the yeast fitness is at most 0.5. To U3C C22G C27G C31G C61G A69U belongs 0.615. For the variant U3C C27A C62U, the yeast fitness came to 0.526. Take U3A G12C A21C A36C: the yeast fitness is at most 0.5. The value for U3A U19A C33U G52C A65G was at most 0.5; that for U3C A20C G23C was at most 0.5; that for U3A U26A G58C G63A was at most 0.5. U3A G52A: the yeast fitness was 0.764. On to U3C C27U U35C, for which the yeast fitness turned out to be 0.626. On to U3C A45G, for which the yeast fitness was determined as 0.903. To U3C C22A U47A A70G belongs at most 0.5; to U3C C27G C49A, at most 0.5.

U3A C30U U59A A69C: the yeast fitness is at most 0.5. On to U3C C11A C27G C33A A43C C46A, for which the yeast fitness is 0.687. U3C C22U C66U: the yeast fitness is 0.552. Consider U3C A40G C46A A65G, for which the yeast fitness is 0.763. Regarding U3C C34G A57C, the yeast fitness was 0.715. On to U3A G51A A65G A69U, for which the yeast fitness came to 1.03. To U3A U26G C66U belongs at most 0.5; to U3A G18A C22U, at most 0.5; to U3C C29U C33A A40C, at most 0.5. Turning to U3C A15C A36U, the yeast fitness was at most 0.5.

On to U3C C5G U28G C31U G51A U54A U59A, for which the yeast fitness is at most 0.5. As to U3A C31U A57U, the yeast fitness came out at 0.598. With U3A U19A A42U G44C U54A, the yeast fitness was at most 0.5. On to U3A U8A C31G A40C, for which the yeast fitness turned out to be 0.563. In the case of U3A G12C A21C A36C A70U, the yeast fitness is 0.553. Take U3C C31U A65C: the yeast fitness was 0.791. To U3C C31A A42G A43G G68C belongs at most 0.5.

As to U3C C27G C30U G67A, the yeast fitness came out at 0.554.

Consider U3C C33A C61G, for which the yeast fitness worked out at 0.731. In the case of U3A G44A C55U, the yeast fitness was at most 0.5. Regarding U3C A21C C22U C31U C33U, the yeast fitness was at most 0.5. On to U3A G12C, for which the yeast fitness was found to be 0.635. Regarding U3A G12A, the yeast fitness came to 0.826.

Consider U3C A40U G44C, for which the yeast fitness came to 0.625. The value for U3C C24U C29G C49U was 0.618; that for U3C C33U was 0.803.

For U3C C31G U32C G38C C46G G48C, the yeast fitness is at most 0.5.

Take U3A C62U U64C: the yeast fitness is 0.77. U3C A20U C30G C33U G58C: the yeast fitness is at most 0.5. U3C C33G A69C: the yeast fitness was determined as 0.621.

In the case of U3C A36U C62U, the yeast fitness worked out at 0.553. Take U3C A21U G50C A65U: the yeast fitness was at most 0.5.

Consider U3A U35A A42C, for which the yeast fitness came out at 0.629.

Take U3C C11A U32G C61A C62A: the yeast fitness was determined as 0.587. With U3C A36C A43C A69C, the yeast fitness is at most 0.5. In the case of U3A G41C C55U, the yeast fitness is at most 0.5.

With U3C C24G C49U C55G G58A, the yeast fitness is 0.576. On to U3C A57G, for which the yeast fitness was determined as 0.714.

Consider U3C C22G A70C, for which the yeast fitness stood at 0.679. Consider U3A G10A U32G C66A, for which the yeast fitness was at most 0.5. Regarding U3A G25C, the yeast fitness was found to be 1.03. Regarding U3C C30G A43C, the yeast fitness was 0.548.

Source of the values: the RNAGym collection of RNA variant scans (doi:10.1126/science.aae0568).
